System: MS2 coat protein
Test: apparent Kd, MS2 coat protein; higher = weaker binding; RNA-MaP array; FMN 200 µM where present
Outline: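 Stalled E. coli RNA polymerase transcribed the designs on Illumina sequencing-chip clusters. SNAP-549-labelled MS2 coat protein was titrated from 0.7 or 1.5 nM, doubling to 3 µM, without and then with constant ligand, in 100 mM Tris-HCl pH 7.5, 80 mM KCl, 4 mM MgCl2, BSA, DTT, yeast tRNA and Tween-20. Per-cluster binding curves were fitted to green signal normalised to red-channel RNA signal and control-cluster median Fmax. The apparent Kd is the median of the filtered fits.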

[1] = designed as: OFF switch for flavin mononucleotide, no ligand
[2] = ligand present: flavin mononucleotide, designed as: OFF switch for flavin mononucleotide
[3] = designed as: ON switch for flavin mononucleotide, no ligand
[4] = ligand present: flavin mononucleotide, designed as: ON switch for flavin mononucleotide

| Sequence | apparent Kd [1] [µM] | apparent Kd [2] [µM] | apparent Kd [3] [µM] | apparent Kd [4] [µM] |
| --- | --- | --- | --- | --- |
| UGCUACGGAGGAUAUACAUGAGGAUCACCCAUGUGAGAGAUUUGGCCGAGAGGCCAGUGUAGAAGGCCGUAGCU | 0.0689 | 0.416 | – | – |
| GGGCCCGGAGGAUAUACAUGAGGAUCACCCAUGUAUUUGGGCCCUAUUGGGCCCGGGUGUAGAAGGCCGGGUUU | 0.0157 | 0.0214 | – | – |
| UGUUAUUAGACAGGAUAUUGAAUGUUAAGUAUUAACAUGAGGAUCACCCAUGUAUUUGAUUGGUACAAGAAGGGUCAUGUUCCU | – | – | 0.431 | 0.649 |
| ACAAGAUCAGGAUAUACAUGAGGAUCACCCAUGUAUAUAAAAAAAGGGCCUUCUACAUGUAGAAGGGAUCUUGU | 0.0138 | 0.0137 | – | – |
| CUGGUUGUCGAGGAUAUGCACCAGCUCGCUGACGCAGAAGGCGACACAUGAGGAUCACCCAUGUCGGUUCGCGU | 0.0219 | 0.0329 | – | – |
| UAUAAUUAGUAGAAGGACGGUGAGUAAGAGGUCGUAGGAUAUACAACUGACAUGAGGAUCACCCAUGUGUGUAUGUUGGGAAGG | 0.0111 | 0.0099 | – | – |
| AUGCUGUCAGGAUAUCGUUAAUUUAGUUGUUUGUAUUAGUUCGAGAAGGGACAUGAGGAUCACCCAUGUAUGUA | 0.0307 | 0.0548 | – | – |
| AAGAAACAUGAGGAUCACCCAUGUAAGAUAAACACAGGAUAUGCGAAUAAAAUAAAUAAAGCAGAAGGGUGAAGAA | – | – | – | 0.0167 |
| GGUCGUCAGAUUAACAUGAGGAUCACCCAUGUCUUUUGACAUGAGGAUAUGGAUCCUAAUUGGAUCCAGAAGGCAUGGACGACC | – | – | 1.17 | 0.104 |
| GCGGUCAACGUAGGAUAUCUUCAGCCACAGCACAUUGCUGUACAUGAGGAUCACCCAUGUCCUGGAGAGAAGGACGGACGGCAG | – | – | 0.179 | 0.0353 |
| ACAUAAUACGAGAAGGGAGUACAUGAGGAUCACCCAUGUGCUCAGGUGUACUCAGGAUAUCGGCUGACGCAAGGUUCAGGGAAU | 0.0116 | 0.0943 | – | – |
| AUCAGCUCGUCAGGAUAUACGUCACUGCCUCAGCAGUGUGGUAAGAUCACAUGAGGAUCACCCAUGUAGAAGGGACGAGCUGAU | 0.0155 | 0.299 | – | – |
| AUUCCCAACCAGAAGGACAUGAGGAUCACCCAUGUAGGAUAUGGGUGGGUGACCCGAACUUGGACGACAUCACAAUUCUCACAC | – | – | 0.0556 | 0.00949 |
| AGUAAGAUGCAGAAGGUGUCAGCGAGAGCUGCGACAUGAGGAUCACCCAUGUACCAGUGAGGGUACAAGGAUAUGCAUCUUACA | – | – | 0.243 | 0.0193 |
| UAGUGCGUUAGAGGAUAUUCAAGGUGAAAAAAAAAUACAUGAGGAUCACCCAUGUAAAAACAUGAGGAGAAGGCUGAUGUGCUA | – | – | 0.0386 | 0.0276 |
| UGGUACUAGGGAGGAUAUAGGAAGAUACAUGAGGAUCACCCAUGUUUAAGAAUGCCGAGAGGCAACUAGAAGGCCCUAGUACCU | – | – | 0.005 | 0.00474 |
| UGUCGGAGCAGAGGAUAUUACAUGAGGAUCACCCAUGUAUGAACCAAUAGCUGGAAACAGCAAGGUAAGAAGGCUGCUCCGACA | 0.00524 | 0.00998 | – | – |
| AAUAAUUAGUAAGGAUAUACUAGCGAUUAGCUUGUAGAAGGUACAGUCUUAUGUAUAACAUGUUAACAUGAGGAUCACCCAUGU | – | – | 0.0689 | 0.0293 |
| AAUUAGUGAGGAUAUUUUAACAGUGGCAGUAGCCAGUGCAUGAAGAAGGCACAUGAGGAUCACCCAUGUUAUAA | 0.101 | 0.0915 | – | – |
| GUAAGUACGAGAGGAUAUUGACAUGAGGAUCACCCAUGUAUUUGGGAGUGUUCACUGAAUUCUUACGAGAAGGCUUGUACAUAC | 0.221 | 0.22 | – | – |
| CUGAAGUCAGGAUAUCGUUAAUUUAGUUGUUUGUAUUAGUUCGAGAAGGGACAUGAGGAUCACCCAUGUAAGUC | 0.0339 | 0.0459 | – | – |
| UUUUAACAUGAGGAUCACCCAUGUGAGGAUAUCGUAUUUUUUAUUAAUAUUAAUAAAACGAGAAGGCACAUUUU | 0.0955 | 0.0973 | – | – |
| CUUUUGUGAGGAUAUUGGUAGUAAAUGAAUAAAAUUAUUACCGAGAAGGCACAUGAGGAUCACCCAUGUUCCUC | 0.0477 | 0.491 | – | – |
| CGGAACAUGAGGAUCACCCAUGUAGCUACUUAAAGGUGCUACAGAAGGGACAUUGCGCGUCAUGGUCAGGAUAUGUAGGGCUGA | – | – | 0.379 | 0.108 |

| Sequence | apparent Kd [1] [µM] | apparent Kd [2] [µM] | apparent Kd [3] [µM] | apparent Kd [4] [µM] |
| --- | --- | --- | --- | --- |
| UCUGCCGCCGUGAGGAUAUGCCCAAAAAAACGCGGGCAGAAGGCACAUGAGGAUCACCCAUGUCCCGCGGUUUU | 0.0195 | 0.0341 | – | – |
| AGAGCGAUAGGAUAUACAUGAGGAUCACCCAUGUUAAAAGUGGAAUCCUUGGACGCAUGUAGAAGGAUUGCGCC | 0.0497 | 0.0942 | – | – |
| UUUUACCGAGGAUAUACAUAUAAAUAAUAAUCCUCAUUAUUACAUGAGGAUCACCCAUGUAGAAGGCGGAUUUU | 0.0892 | 0.0668 | – | – |
| AAGGACAGAGGAUAUACAUAGAUACAGAUUCAUGUAGAACUACAUGAGGAUCACCCAUGUAGAAGGCUGUCCUA | 0.0307 | 0.285 | – | – |
| GCCUCAUAGUAGAAGGGACUUUUACAGUAAUGUUUUUAGUGUAAAUAACAUGAGGAUCACCCAUGUCAGGAUAUACUAAGAGGC | 0.00582 | 0.00635 | – | – |
| GUAGCAUACCAAGGAUAUUUAGGGCUUUGAUAGACAUGAGGAUCACCCAUGUGGCGUUAGUCACGGGAGAAGGUGGUAUGCUAC | – | – | 0.383 | 0.0819 |
| GUCUUAUUACAGAAGGUGUUUUACAUGAGGAUCACCCAUGUUUUAUUGUUUAAAUUUGAUAUUUACAAGGAUAUGUACUAAUCU | – | – | 0.0251 | 0.021 |
| UCUGAGGUCACAGGAUAUCAUACGUCGGCACGUUGAGAAGGGUGACCGAGCUACAUGAGGAUCACCCAUGUGCUGUCGUAACAA | – | – | 0.0854 | 0.164 |
| GGUGGUGAGCAAGGAUAUCGCCACUGCGUGACCUCACAACGGAUACAUGAGGAUCACCCAUGUGGCGAGAAGGUGCGGGAACGG | 0.0294 | 0.044 | – | – |
| GUAGAGUAAGGAUAUGGUGAAUAGGAUAGAAUGGUUAGAAACCAGAAGGUACAUGAGGAUCACCCAUGUAAUGU | 0.021 | 0.0211 | – | – |
| AUACAUGAGGAUCACCCAUGUUACUGGGUCUAUAUAGAACGUAGAAGGAUGUAUUGAAGAAGAUCAUAGGAUAUACUUUAUAGU | 0.0499 | 0.0389 | – | – |
| UAGUGCGUUAGAGGAUAUUCUAAAAUAAAAUAAAAGACAUGAGGAUCACCCAUGUAUGUACAUGGGAAGAAGGCUGAUGUGCUA | – | – | 0.438 | 0.0514 |
| CGAUAUGAUGCAGGAUAUCUAUCUUGAAUGAGGAGAGAAGGGCAAACCGAGACAUAAGCCUUAUUACAUGAGGAUCACCCAUGU | 0.0104 | 0.00938 | – | – |
| CGACGUUGAGAGAAGGAGUAAAAUACAUGAGGAUCACCCAUGUCAGGUGCUAGGAUAUCUUCGCGUGGCAGGGUCGGCCCGUGU | – | – | 0.066 | 0.0143 |
| UUUAUGAAGCUUCGUCAAUACAGUUAGGAUAUGAGAGACAUGAGGAUCACCCAUGUGCAUGUUGAUUAGAAGGAACAAUUAUCU | 0.0156 | 0.0146 | – | – |
| UAACCAGUCCAGAAGGUGACGUCUGAAACUAGUCAAGGAUAUGGGUUGGUCCACGGUCGGCUACAUGAGGAUCACCCAUGUACC | – | – | 0.0328 | 0.00833 |
| UUAUUAUAUGUAGGAUAUGCAUAUUAUUAUUGUGCAGAAGGACAUGAGGAUCACCCAUGUAUAUUAUUAUUAUAUAUUAUAUGU | 0.0257 | 0.0302 | – | – |
| GCUGUCGCGUGAGGAUAUGGUCGGCUUUGCUGACCAGAAGGCAUGUCAAUAGACAUGAGGAUCACCCAUGUGGUUAGGGCGGCU | – | – | 1.02 | 0.134 |
| GGGUACAUCGGAGGAUAUCAUGUAAAUACAUGAGGAUCACCCAUGUCGAUGGAGACAUCGGAGAUUGAGAAGGCCGAAGUACCG | – | – | 0.214 | 0.00899 |
| GAAUAGGCAGGAUAUACAUGAGGAUCACCCAUGUGCUUGCGCUAGGCACGUGAACAACGUAGAAGGGCCUAGAC | 0.014 | 0.0228 | – | – |
| GUUGCUAUCGGAGGAUAUUCAUACCGGAAACGGACAUGAGGAUCACCCAUGUGGCGAAAGCCAUGGGAGAAGGCCGAUAGCAAC | – | – | 1.35 | 0.138 |
| AUGCUUUAUGUAGGAUAUGCAUACGGUACGUAUGCAGAAGGACAUGAGGAUCACCCAUGUAUAUUAUUAUUACAUAUCAUACAU | 0.0266 | 0.377 | – | – |
| GGAUCAGAUGAGGAUAUUCGUUGUAUAACAACAGGAGAAGGCAUCACAUGAGGAUCACCCAUGUUCUACCUUCC | 0.0141 | 0.0158 | – | – |
| CGUGCUAUGUAGAAGGCAGAUCUGAUUCAGAUCUGAGGAUAUACAUGAGGAUCACCCAUGUUAUGCACCAGCACGAGAGUGCAG | 0.00718 | 0.0144 | – | – |
